Shown is part of a subset that was picked to be rich in hits.
PfG6PD inh = PfG6PD enzyme inhibitors, primary screen, biochemical, fluorescence intensity, uHTS; PfGluPho enzyme, NADPH resazurin-diaphorase fluorescence; inhibition, % at 20 µM; 350,000 compounds, 0.78% hits; AID 504690, 2011;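 active = inhibition reaching at least a set limit at 20 µM in the primary screen, cut at about 59% in these data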;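 note: 0% = DMSO wells with substrate and 100% = DMSO wells lacking glucose-6-phosphate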
Diaphorase inh = diaphorase inhibitors and chemical oxidizers, primary screen, counter-screen for diaphorase-coupled primary assays, biochemical, uHTS, resorufin fluorescence; 190,000 compounds, 0.69% hits; inhibition, % at 20 µM; diaphorase resazurin-to-resorufin fluorescence, NADH, 16 min; bacterial (C. kluyveri) enzyme, not human;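 active = primary screen inhibition at 20 µM above a set limit, cut at about 50% in these data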;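 note: plate controls were DMSO with full reaction for no effect and wells lacking NADH for full effect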
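Assay system – diaphorase enzyme from Clostridium kluyveri · Amount – diaphorase 0.14 U/mL (working solution) · Times – reaction incubation of 16 min at room temperature · Controls – No-NADH positive control and DMSO neutral control · Signal – resorufin fluorescence 544/590 nm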
Redox H2O2 prof = compounds producing H2O2 with reducing agent – biochemical, NIH compound library profiling, artefact control for MLSCN library redox annotation, primary screen. DTT-dependent redox cycling H2O2, phenol red/HRP absorbance; 100% = 100 µM peroxide control, 0% = buffer. activation, % at 10 µM. 200,000 compounds, 0.03% hits;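 active = activation of at least 50% relative to the plate's high and low controls in the primary single-dose screen; inactive = activation below 50%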;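 note: compound incubated with DTT at 0.8 mM final as the reducing agent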
Lmaj promast = Leishmania major promastigote growth inhibition, primary screen | inhibition, % at 10 µM | AID 1063, 2008 | Leishmania major promastigotes, resazurin fluorescence viability | 200,000 compounds, 9% hits;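 note: promastigotes grown with compound for 44 hours at 28 °C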
Diaphorase act = compounds boosting diaphorase resazurin reduction – biochemical, uHTS, resorufin fluorescence, counter-screen for diaphorase-coupled primary assays, primary screen. Diaphorase/resazurin coupled assay, 16 min; active compounds read high; 1 = vehicle wells, 0 = NADH-free wells. 190,000 compounds, 0.005% hits. activation factor at 20 µM. AID 1229, 2008;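 active = diaphorase activity raised at least twofold by the compound at 20 µM; inactive = activation factor below 2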
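Material: Purified diaphorase enzyme from Clostridium kluyveri | Buffer or medium: 50 mM HEPES pH 7.4 with 4.542 mM MgCl2, 0.005% Tween 20 | Times: 16 min enzyme reaction, ambient temperature | Signal: Red resorufin fluorescence at 544/590 nm excitation/emission | Measure: Increased resorufin signal from activators or reducing compounds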
G6PDH CS = L. mesenteroides G6PDH inhibitors, counter-screen for G6PDH-coupled screening assays, biochemical, Leuconostoc mesenteroides enzyme; glucose-6-phosphate dehydrogenase [Leuconostoc mesenteroides]; Purified L. mesenteroides G6PDH, diaphorase/resazurin coupled fluorescence, 45 min; inhibition, % at 5 µM; AID 1020, 2008; 200,000 compounds, 0.12% hits
* hit, by the source's call; . = no result shown. Cut-off read from the data, not from the text of the source, unless noted: active = inhibition above about 50%; inactive = the rest.

SMILES | PfG6PD inh | Diaphorase inh | Redox H2O2 prof | Lmaj promast | Diaphorase act | G6PDH CS
O=C(c1ccc(S(=O)(=O)c2ccc(F)cc2)c([N+](=O)[O-])c1)N1CCCCCC1 | 9 | 8 | 1 | 98* | 0.9 | -10
Cc1cc(C(=O)COC(=O)CC2Sc3ccccc3NC2=O)c(C)n1-c1ccccc1 (centres undefined) | 57 | 21 | 0 | 0 | 0.8 | 7
CN(C)c1ccc(C2CC(c3cccc(NS(C)(=O)=O)c3)=NN2C(=O)c2ccccc2)cc1 (centres undefined) | 1 | 12 | -1 | 60* | 0.9 | 3
COc1ccc(NC(=O)CSc2nnnn2Cc2ccccc2)cc1 | -14 | 1 | 3 | -4 | 1 | 20
NNC(=O)CSc1nc(-c2ccccc2)nc2c1CCCC2 | 4 | 12 | -3 | -11 | 0.9 | 12
O=C(CN(c1ccc(F)cc1)S(=O)(=O)c1ccccc1)N1CCOCC1 | -5 | . | . | . | . | .
COc1ccc(-n2nc([N+](=O)[O-])c(=NCCC3=CCCCC3)n2O)cc1 | 6 | 12 | 0 | 82* | 0.9 | -2
Cc1ccc(N=Cc2cc(Cl)cc(Cl)c2O)nc1 | 4 | 44 | 0 | -10 | 0.6 | 16
Cc1cccc(NC(=O)[C@H](Cc2ccccc2)NC(=O)OCc2ccccc2)c1 | -10 | 8 | -1 | 71* | 0.9 | 19
COc1cccc(C(c2nnnn2CCc2ccccc2)N2CCN(c3ccccc3)CC2)c1OC (centres undefined) | 23 | 25 | -4 | 55* | 0.7 | 4
O=C(NCCc1c[nH]c2ccccc12)C(=O)NCC1OCCN1S(=O)(=O)c1ccc(Cl)cc1 (centres undefined) | 11 | 17 | 0 | 54* | 0.8 | 21
Cc1ccc(-n2cc[nH]c2=S)cc1C | 18 | 18 | 0 | 36 | 0.8 | -17
CCOC(=O)N1CCC(N2C(=O)c3ccccc3C2Nc2cc(Cl)c(OC)cc2OC)CC1 (centres undefined) | 27 | 36 | 0 | 97* | 0.6 | -33
c1ccc2c3c([nH]c2c1)-c1[nH]ncc1CC3 | 51 | 64* | 2 | 3 | 0.4 | 17
O=[N+]([O-])c1cc(CN2CCCC2)ccc1Sc1ccc(Cl)cc1 | -12 | 4 | 0 | 95* | 1 | 15
COc1ccc(C(=O)Nc2nnc(-c3ccccc3)s2)cc1 | -10 | . | . | . | . | .
Cc1ccc(C(=O)N2CCOCC2)c(F)c1F | -17 | -9 | 0 | -9 | 1.1 | 6
Nc1ccc(N2CCCCC2)cc1N1CCCCC1 | 49 | 57* | 1 | 100* | 0.4 | 6
Clc1ccccc1OCCCCn1ccnc1 | 8 | 11 | -3 | 100* | 0.9 | 14
CC(C)(C)c1ccc(OCc2ccc(C(=O)N/N=C/c3ccc(O)c(O)c3)cc2)cc1 | -2 | 28 | 0 | 100* | 0.7 | -3
CC(=O)Nc1ccc(S(=O)(=O)N2CCSC2c2ccccc2Cl)cc1 (centres undefined) | 14 | 14 | 0 | 64* | 0.9 | 6
COc1ccc2cc(N=Cc3nc(-c4ccc(C)cc4)oc3O)cnc2c1 | 1 | 0 | -2 | -1 | 1 | 1
CC(=O)Nc1cccc(NC(=O)Cc2cccs2)c1 | -4 | . | . | . | . | .
O=C(Cc1c(Sc2ccccc2)c2ccccc2n1Cc1ccccc1)NCCO | 23 | 27 | 0 | 58* | 0.7 | -6
Cc1ccc(Cl)cc1NC(=O)C1CCCN(S(C)(=O)=O)C1 (centres undefined) | -8 | . | . | . | . | .
SMILES | PfG6PD inh | Diaphorase inh | Redox H2O2 prof | Lmaj promast | Diaphorase act | G6PDH CS
COc1cccc(-c2csc(N3CCN(C(=S)Nc4ccc(Cl)cc4)CC3)n2)c1 | 5 | 8 | -4 | 79* | 0.9 | 8
COc1ccccc1NS(=O)(=O)c1ccc(N/N=C/c2c(C)nn(-c3ccccc3)c2N2CCCC2)c([N+](=O)[O-])c1 | 6 | 8 | 2 | 100* | 0.9 | -2
O=C(NC(Cc1ccccc1)C(=O)O)c1ccc(S(=O)(=O)N2CCCCC2)cc1 (centres undefined) | -4 | 2 | 0 | 55* | 1 | 1
CCN1CCS/C1=C\C=C\C1=[N+](CC)CCS1 | -6 | 6 | -2 | 100* | 0.9 | 2
NC(=O)c1ccccc1N/C=C/C(=O)c1ccc(Cl)cc1Cl | 9 | 15 | -3 | 86* | 0.8 | 7
COc1ccccc1N1CCN(C(=O)c2cnn3cccnc23)CC1 | . | 6 | -3 | 1 | 0.9 | 1
CC(C)Cn1c(/C=C/c2ccco2)nc2ccccc21 | 8 | 23 | 0 | 61* | 0.8 | 4
COc1ccc(N2CCN(CC(O)COc3ccccc3[N+](=O)[O-])CC2)cc1 (centres undefined) | -14 | 1 | -1 | 92* | 1 | 8
CCOc1ccccc1NC(=O)CSc1nc(=O)n(CCCN2CCOCC2)c2c1CCCC2 | -1 | . | . | . | . | .
CCOc1ccc(C(=O)CN2C(=O)NC3(CCCc4ccccc43)C2=O)cc1 (centres undefined) | 3 | . | . | . | . | .
Cc1ccccc1NC(=O)CCC(=O)N/N=C/c1ccc(F)cc1 | -17 | -2 | -1 | -3 | 1 | 3
COc1ccc(NC(=O)NCCN2CCN(c3cccc(Cl)c3)CC2)cc1 | -13 | 7 | 0 | 85* | 0.9 | -19
CSCC[C@H](NC(=O)[C@H](Cc1ccccc1)n1c(=O)[nH]c2ccccc2c1=O)C(=O)N[C@@H](Cc1ccccc1)C(=O)O | 3 | . | . | . | . | .
O=C(COC(=O)c1ccco1)NCCc1ccc(Cl)cc1 | 2 | . | . | . | . | .
COc1ccc(CCNC2CC(C)N(C)CC2C)cc1OC (centres undefined) | 5 | 12 | -1 | 69* | 0.9 | 16
CC12CCC(C/C1=N/NC(=O)Nc1ccccc1)C2(C)C (centres undefined) | 10 | 14 | -1 | 95* | 0.9 | 16
Cc1cccc2c1NC(=O)C21N2CCCC2C(C(=O)c2ccc3ccccc3c2)C12C(=O)Nc1ccccc12 (centres undefined) | 21 | . | . | . | . | .
CC(C)(C)n1nc2c(c1NC(=O)c1cccc(C(F)(F)F)c1)CS(=O)C2 (centres undefined) | -1 | 8 | 3 | -9 | 0.9 | 8
Cc1cccc(CN2CCN(c3ccccn3)CC2)c1 | 11 | . | 2 | 2 | . | .
CCCn1c(=S)[nH]c2cc(C(=O)N3CCN(C4CCCCC4)CC3)ccc2c1=O | -16 | . | . | . | . | .
CCN(CC#CCC1(O)c2ccccc2-c2ccccc21)CCO | 16 | 10 | 1 | -4 | 0.9 | 3

Source: PubChem (several laboratories)
